Each structure is given as a SMILES string. Activity calls are given as the source filed them. No cut-off for these calls is given here.

For assay [1], the system named is L1210. The assay is described as follows: Cytotoxicity against mouse L1210 cells assessed as cessation of growth. In kind it is functional, cell-based.
Assay [2] relates to L1210. The experiment in a line: Cytotoxicity against mouse L1210 cells assessed as cessation of growth in presence of cytidine. In kind it is functional, cell-based.
Assay [3] has as its system L1210. The assay is described as follows: Cytotoxicity against mouse L1210 cells assessed as cessation of growth in presence of uridine. In kind it is functional, cell-based.
Assay [4] concerns L1210. The experiment in a line: Antitumor activity against mouse L1210 cells allografted in ip dosed mouse assessed as increase in life span at MNTD administered qd on day 1, 5 and 9 post tumor implantation relative to control. In kind it is functional. Put shortly: (§1)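 L1210 implanted ip in mice. Compound given ip in 0.9% saline on the listed schedule across a dose-response range. % ILS reported at the highest nontoxic dose, or at the dose giving maximal ILS for active compounds. Test minus control body-weight change on day 5 at the highest nontoxic dose.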

In assay [5] the test system is L1210. The assay is described as follows: Antitumor activity against mouse L1210 cells allografted in ip dosed mouse assessed as change in body weight at MNTD administered qd on day 1, 5 and 9 post tumor implantation measured on day 5 relative to control. In kind it is functional. Put shortly: (§2)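 Doses were given ip in 0.9% saline after ip L1210 implantation, as a dose–response series. The reading is the difference in average body weight change (g) between test (T) and control (C) groups, measured on day 5 at the highest nontoxic dose tested.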

The subject of assay [6] is L1210. The experiment in a line: Antitumor activity against mouse L1210 cells allografted in ip dosed mouse assessed as increase in life span at MNTD administered qd from day 1 to day 9 post tumor implantation relative to control. In kind it is functional. Put shortly:
as §1

Assay [7] relates to L1210. The assay is described as follows: Antitumor activity against mouse L1210 cells allografted in ip dosed mouse assessed as change in body weight at MNTD administered qd from day 1 to day 9 post tumor implantation measured on day 5 relative to control. In kind it is functional. Put shortly: as §2

As for `NC1=NC(=O)N([C@@H]2O[C@H](CO)[C@@H](O)[C@H]2O)CN1` [listing 1 of 2 here], in the assay with L1210 [1], the outcome was Active. Moreover, the result in the assay with L1210 [2] and in the assay with L1210 [3] was inactive.
As to `Cl.NC1=NC(=O)NCN1`, in the assay on L1210 [4], the increase in life span (ILS) is recorded as 0%. The Activity in the assay with L1210 [5] is recorded as 1 g.
In the case of `NC(N)=NC(=O)N[C@@H]1O[C@H](CO)[C@@H](O)[C@H]1O`, in the assay on L1210 [4], the increase in lifespan (ILS) was found to be 0%. The Activity with L1210 [5] was -2.2 g.
Turning to `NC1=NC(=O)N([C@@H]2O[C@H](CO)[C@@H](O)[C@H]2O)CN1` [listing 2 of 2 here], the ILS in the assay with L1210 [6] came out at 86%. The Activity in the assay with L1210 [7] is -3.2 g.
As to `NC1=NC(=O)N([C@@H]2O[C@H](CO)[C@H]3O[B-]4(O[C@H]32)O[C@@H]2[C@H](O4)[C@@H](CO)O[C@H]2N2CNC(N)=NC2=O)CN1.[Na+]` (stereo partly specified), the increase in lifespan (ILS) in the assay on L1210 [4] is given as 80%. In the assay with L1210 [5], the Activity was -1.5 g.

For orientation: ILS means how much longer treated animals lived than controls.

For the origin of these results see ChEMBL document CHEMBL3272089, “Synthesis and antitumor activity of dihydro-5-azacytidine, a hydrolytically stable analogue of 5-azacytidine” (J Med Chem, 1977).
